Experimental data taken from ChEMBL document CHEMBL3272253, “Relationship of molecular structure to in vivo scintigraphic distribution patterns of carbon-11 labeled compounds. 3. (11C)Hydantoins” (J Med Chem, 1976).
Blank lines part the entries; values can stand above or below the molecule they belong to.

What was measured:
Assay type in all cases: ADME, organism-based, Canis lupus familiaris
Settings in all cases: in vivo; call rule not given here
[1] = system: Canis familiaris; experiment: Drug level in iv dosed dog after 5 to 30 mins by gamma-scintillation counting analysis
Method in brief: (§1)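 Carbon-11-labeled hydantoin, 1–59 mCi of final product, dissolved in 1–1.5% aqueous NaOH and given iv to dogs. Distribution imaged serially for up to 2 hr or more with a scintillation camera fitted with a pinhole collimator (1-cm hyperbolic aperture), with whole-body scintiphotos at about 5 and 30 min. Readout is qualitative to semiquantitative; no coincidence imaging.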

[2] = system: Liver; experiment: Drug level in iv dosed dog liver after 5 to 30 mins by gamma-scintillation counting analysis; method in brief: as §1
[3] = system: Nucleic Acid; experiment: Ratio of drug level in iv dosed dog kidney to temporal muscle after 73 mins by gamma-scintillation counting analysis
Method in brief: (§2)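 Dogs were dosed iv with 11C-labeled hydantoin. Tissues and fluids were collected at necropsy 73 or 80 min post-dose and counted at fixed geometry in front of a thallium-activated NaI scintillation detector. Values are cpm/g of tissue divided by cpm/g of temporal muscle.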

[4] = system: Nucleic Acid; experiment: Ratio of drug level in iv dosed dog liver to temporal muscle after 73 mins by gamma-scintillation counting analysis; method in brief: as §2
[5] = system: Nucleic Acid; experiment: Ratio of drug level in iv dosed dog brain to temporal muscle after 73 mins by gamma-scintillation counting analysis; method in brief: as §2
[6] = Drug level in iv dosed dog lung after 5 to 30 mins by gamma-scintillation counting analysis; method in brief: as §1
[7] = system: Nucleic Acid; experiment: Ratio of drug level in iv dosed dog stomach to temporal muscle after 73 mins by gamma-scintillation counting analysis; method in brief: as §2
[8] = system: Nucleic Acid; experiment: Ratio of drug level in iv dosed dog cerebrospinal fluid to temporal muscle after 73 mins by gamma-scintillation counting analysis; method in brief: as §2
[9] = system: Nucleic Acid; experiment: Ratio of drug level in iv dosed dog mesenteric fat to temporal muscle after 73 mins by gamma-scintillation counting analysis; method in brief: as §2
[10] = system: Nucleic Acid; experiment: Ratio of drug level in iv dosed dog blood to temporal muscle after 73 mins by gamma-scintillation counting analysis; method in brief: as §2
[11] = system: Nucleic Acid; experiment: Ratio of drug level in iv dosed dog urine to temporal muscle after 73 mins by gamma-scintillation counting analysis; method in brief: as §2
[12] = system: Nucleic Acid; experiment: Ratio of drug level in iv dosed dog pancreas to temporal muscle after 73 mins by gamma-scintillation counting analysis; method in brief: as §2
[13] = system: Nucleic Acid; experiment: Ratio of drug level in iv dosed dog spleen to temporal muscle after 73 mins by gamma-scintillation counting analysis; method in brief: as §2
[14] = system: Nucleic Acid; experiment: Ratio of drug level in iv dosed dog washed heart to temporal muscle after 73 mins by gamma-scintillation counting analysis
Method in brief: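 [11C]-labeled hydantoin, from carrier-free [11C]HCN, given intravenously to dogs. Heart washed and taken at necropsy 73 min after dosing, along with temporal muscle. Tissues were counted at fixed geometry before a thallium-activated NaI scintillation detector. Value is cpm/g washed heart divided by cpm/g temporal muscle.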

[15] = system: Nucleic Acid; experiment: Ratio of drug level in iv dosed dog lung to temporal muscle after 73 mins by gamma-scintillation counting analysis; method in brief: as §2
[16] = system: Nucleic Acid; experiment: Ratio of drug level in iv dosed dog bile to temporal muscle after 73 mins by gamma-scintillation counting analysis; method in brief: as §2
[17] = Drug level in iv dosed dog kidney after 5 to 30 mins by gamma-scintillation counting analysis; method in brief: as §1
[18] = Drug excretion in iv dosed dog urine after 5 to 30 mins by gamma-scintillation counting analysis; method in brief: as §1
[19] = Drug level in iv dosed dog lung by gamma-scintillation counting analysis; method in brief: as §1
[20] = system: Canis familiaris; experiment: Drug level in iv dosed dog by gamma-scintillation counting analysis; method in brief: as §1
[21] = Drug level in iv dosed dog kidney by gamma-scintillation counting analysis; method in brief: as §1
[22] = Drug excretion in iv dosed dog urine by gamma-scintillation counting analysis; method in brief: as §1
[23] = system: Liver; experiment: Drug level in iv dosed dog liver by gamma-scintillation counting analysis; method in brief: as §1
[24] = Drug level in iv dosed dog vein by gamma-scintillation counting analysis; method in brief: as §1
[25] = system: Brain; experiment: Drug level in iv dosed dog brain by gamma-scintillation counting analysis; method in brief: as §1

Compound: CC1(c2ccccc2)NC(=O)N[11C]1=O (configuration not stated)
Drug uptake [1]: Active

Compound: CCC1(c2ccccc2)NC(=O)N[11C]1=O (configuration not stated)
Drug uptake [2]: Active | Ratio [3]: 1.25 | Ratio [4]: 1.33 | Ratio [5]: 1.25 | Drug uptake [6]: Active | Ratio [7]: 0.92 | Ratio [8]: 2.67 | Ratio [9]: 0.75 | Drug uptake [1]: Active | Ratio [10]: 1 | Ratio [11]: 0.67 | Ratio [12]: 1.67 | Ratio [13]: 1.25 | Ratio [14]: 1 | Ratio [15]: 0.75 | Ratio [16]: 1.58

Compound: CCCC1(c2ccccc2)NC(=O)N[11C]1=O (configuration not stated)
Drug uptake [1]: Active

Compound: O=C1N[11C](=O)C2(CCCCCCC2)N1
Drug uptake [25]: Not Active

The remaining lines, values ahead:

Drug uptake [17]: Active | Drug excretion [18]: metabolite_detected | Drug uptake [1]: Active
Compound: O=C(O)CCC1(c2ccccc2)NC(=O)N[11C]1=O (configuration not stated)

Drug uptake [19]: Active | Drug uptake [20]: Active | Drug uptake [21]: Active | Drug excretion [22]: metabolite_detected | Drug uptake [23]: Active | Drug uptake [24]: Active
Compound: O=C1N[11C](=O)C2(CCCCC2)N1

Drug uptake [25]: Active | Drug uptake [23]: Active
Compound: O=C1N[11C](=O)C2(CCCCCC2)N1

Drug uptake [25]: Not Active
Compound: O=C1N[11C](=O)C2(N1)c1ccccc1-c1ccccc12

Drug uptake [25]: Not Active
Compound: O=C1N[11C](=O)C2(CCCc3ccccc32)N1 (configuration not stated)
